Assay: Toxicity liver stage against HepG2, at 10uM
Format: cell-based
Parameters: test concentration 10 uM, cell line HepG2-A16-CD81EGFP
Conditions: human, HepG2-A16-CD81EGFP cells; read-out: INHIBITION
Summary of the method: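 Uninfected HepG2-A16-CD81EGFP cells, 3 × 10^3 per well, 1536-well, plated on prespotted compound at 10 μM final, parasite-free screening media added to match infected plates; puromycin 10 μM positive, DMSO 0.5% negative; run in parallel with 48 h PbLuc assay at 37 °C, 5% CO2; viability by CellTiter-Glo luminescence, normalized to controls.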

Compound	cytotoxicity at 10 µM [%]
CC(C)(C)c1c[nH]c([C@@H]2COCCN2C2CCOCC2)n1	-5.8
CO[C@H]1COCCN(C(=O)c2ccno2)C1	2.42
O=C(NC[C@H]1C[C@@H]2CCN1C[C@@H]2CN1CCCCC1)c1ccco1	7.32
CCN1CC(COc2ccccc2)Oc2ncccc2S1(=O)=O (stereo not given)	-0.947
Cn1nnc2c(sc3nc(N4CCOCC4)c4c(c32)CCC4)c1=O	-12.4
COC(=O)CNC(=O)Cn1ccc2ccc(F)cc21	-1.33
Cc1cc(S(=O)(=O)NCC(O)c2sccc2C)ccc1F (stereo not given)	-1.81
COC1(CNC(=O)c2ccoc2)CCSC1 (stereo not given)	-10.8
COC1CCN(c2ccc(NC(=O)Cn3cccc3)cc2)CC1	2.99
Cc1cc(C(=O)N2CCCC3(COCCN(c4ccccc4)C3)C2)[nH]n1 (stereo not given)	-1.56
C[C@H]1C[C@H]2CN(C(=O)c3cccc4c3OCCO4)CC[C@H]2O1	-0.91
COc1ccc(-c2noc(C(=O)NCCN3CCCCC3)n2)cc1OC	-6.24
CC(C)N(C)Cc1nnc2n1CCCN(C(=O)c1ccco1)C2	-1.17
NC(=O)C1CCN(C(=O)c2ccc(Cn3cc(Br)cn3)cc2)CC1	-6.24
Cc1nc(-c2cccc(Cl)c2)n(CC(=O)NCC2CCCO2)c(=O)c1C (stereo not given)	-7.04
O=C(Cc1ccc(Cl)cc1)N[C@@H]1CCC[C@@H](O)[C@@H]1O	2.3
O=C(Cn1ccnc1)N1CC[C@H](Oc2cccc(F)c2)[C@@H](O)CC1	-0.59
CN(CCc1ccccc1)Cc1c(C2CC2)[nH]c2ncccc12	0.145
CC(=O)N1CCC(Cc2cccc(-c3ccnn3C)n2)CC1	6.3
OCCN1CCC(Cc2nccs2)CC1	5.97
Cc1cc(-c2cc(N)c(=O)n(CC(=O)NC3CCCCC3)n2)c(C)o1	6.79
Cc1cc(CN2CCN(Cc3ccc(C#N)cc3OC(F)F)CC2)no1	1.81

Compound	cytotoxicity at 10 µM [%]
Cc1ccc(O)c(C(=O)NCCCS(=O)(=O)Cc2ccccc2)c1	33.6
CCN(Cc1ccoc1)C(=O)c1ccncc1O	6.85
Cc1ccc(N(CCC#N)C(=O)CCc2cscn2)cc1C	6.36
CC(C(=O)N1CCCC1)N1CCN(c2ncc(Cl)cn2)CC1 (stereo not given)	-3.34
NC(=O)C1CCCN1CCCc1ccc(C(F)(F)F)cc1 (stereo not given)	0.936
Cc1cc(CN(C)C(=O)NCc2ccco2)no1	1.58
Cc1ccc(CNc2ccc(N3CCC(CO)CC3)cn2)o1	19.1
CCc1[nH]c(C2(N)CCCC2)nc(=O)c1C	-1.29
CCCC(=O)NCc1ccc(N2CCCCC2)cc1	3.54
O=C1CN(c2ccc(CNC(=O)Nc3nccs3)cc2)CCN1	1.93
Cc1cc(C)n(CC(=O)N(CC2CN(C)CCO2)c2nccs2)n1 (stereo not given)	-5.85
COc1c(CNCc2cccc(CN3CCOCC3)c2)c(C)nn1C	11.1
CC(=O)c1cccc(NC(=O)CN2CCCCC2C)c1 (stereo not given)	-0.684
Cc1cc(C)n(-c2cncc(N3CCN(C(=O)C(C)C)CC3)n2)n1	-2.9
CCS(=O)(=O)CC(=O)N1CCCC1c1noc(C2CC2)n1 (stereo not given)	-12.9
Cc1csc(CNC(=O)NC2CCCc3c2cnn3CCO)n1 (stereo not given)	13.7
CN(C)C(=O)CCCn1ccc(NC(=O)NCc2cccc(F)c2)n1	6.85
CCc1nc(CN2CCCN(CC(=O)N3CCOCC3)CC2)no1	-10.2
COc1cc(NC(=O)c2ccc(C)c(F)c2)c(C(=O)N(C)C)cc1OC	2.82
CC(C)c1nnc(CNCC2CCCN2c2cccnn2)o1 (stereo not given)	1.05
CNc1cc(N2CCCC2CNCc2cccc(C#N)c2)ncn1 (stereo not given)	-10.7
CCc1nnc2n1CCN(C(=O)c1cnc(C3CC3)s1)C2	9.21

Compound	cytotoxicity at 10 µM [%]
CC1(C)CN(CC(F)(F)F)CCN1CC(=O)NC1CC1	12.5
CC(C)N(C)CC(=O)NCC(O)c1cc2ccccc2s1 (stereo not given)	-3.91
O=C(NC1CCN(C(=O)C2CCCCC2)C1)c1ccncc1Cl (stereo not given)	10.4
Cc1[nH]ccc1C(=O)N1CCCN1C(=O)OC(C)(C)C	-6.49
Cc1cc(CN(CCO)c2ccc(Br)cc2)on1	1.78
Cc1noc(C(C)SCc2ccccn2)n1 (stereo not given)	-6.67
COC(=O)c1ccc(CCn2cnc(C#N)n2)cc1	-3.15
CCC1COCCN1C(=O)NCc1nccn1CCc1ccccc1 (stereo not given)	4.42
CC(=O)NC1CCCN(C(=O)CNc2cccc(C)c2Cl)C1 (stereo not given)	-4.69
COc1nn(C)c2c1CCCN(C(=O)c1c[nH]cn1)C2	-100
CN(Cc1cccnc1)C[C@H]1OC[C@@H]2CCN(c3ncccn3)C[C@@H]21	-108
CN(C)C(=O)N1C[C@@H]2COC[C@]2(CNS(C)(=O)=O)C1	-1.47
Cc1nc[nH]c1CN1CCN(C(=O)C2CC2)[C@H]2CS(=O)(=O)C[C@H]21	0.855
Cn1c(CN2CC[C@](C)(O)C(C)(C)C2)cc2ccccc21	-3.6
COc1ccc(C(=O)C2CCCN(Cc3cnn(C)c3C)C2)c(OC)c1 (stereo not given)	-8.85
Cn1ccnc1CN1CCN(Cc2ccncc2)[C@@H]2CS(=O)(=O)C[C@@H]21	1.5
OC1(CN2CCCC2)CCCN(c2ncnc3[nH]cnc23)C1 (stereo not given)	11.3
Cc1cc(NC(=O)Cn2ccc(-c3ccc4c(c3)OCO4)n2)n(C)n1	6.28
O=C(c1ccc(C2CCCO2)s1)N1CCCOCC1 (stereo not given)	-0.256
Cn1cc(C(=O)N2CCC(c3ncc[nH]3)CC2)cn1	-5.42
O=C1CCCN1c1cccc(N2CCC(NCCc3cscn3)CC2)c1	-26
Cc1ccc(C(=O)N2C[C@H](NS(C)(=O)=O)[C@@H](C(C)C)C2)cc1F	-2.36

Compound	cytotoxicity at 10 µM [%]
CC(C)N1CC2(CCCN(c3ncc(Cl)cc3F)C2)CCC1=O (stereo not given)	12.2
O=S(=O)(NCCn1cc(C2CCOC2)nn1)c1ccc(Cl)cc1 (stereo not given)	-4.89
CS(=O)(=O)CCc1ncnn1-c1ccc(F)c(Cl)c1	-4.56
CC(C)C1CN(C(=O)c2cc(C3CC3)n[nH]2)CCC(=O)N1CC1CC1 (stereo not given)	-9.55
N#Cc1cccc(N2CCC3(CC2)Nc2ccccc2NC3=O)n1	5.57
O=C(O)c1cnc(N2CC[C@H](N3CCOCC3)[C@H](CCCO)C2)c(Cl)c1	4.6
CCN1CCC(CNc2nccc(C)n2)(N(C)C)CC1	-0.51
Cc1nc(CN(C)Cc2nc(-c3ccccc3)no2)co1	-1.86
CN(C)C(C(=O)N1CCC(c2ncc[nH]2)CC1)c1ccc2c(c1)OCO2 (stereo not given)	2.8
CCc1[nH]c2c(CNc3cncc(C(=O)N(C)C)n3)cc(C)cc2c1C	-10.2
COc1cc(N(C)CCCn2nc(C)cc2C)ncn1	1.6
CCCc1nc(C(=O)N(C)Cc2cnn(-c3cccc(OC)c3)c2)cs1	6.39
COc1cc2c(cc1CN1CCCCC1CN1CCOCC1)CCC2 (stereo not given)	-4.57
Cc1n[nH]c(C)c1NC(=O)CN1CCCC1c1noc(C(C)C)n1 (stereo not given)	6.45
Cc1cccc(-c2noc(CN3CC(n4cccn4)C3)n2)c1	-0.0158
COc1cc(CCC(=O)NC(C)C(=O)O)ccc1OCC(F)(F)F (stereo not given)	-2.15
CC(NC(=O)NCc1c(F)cccc1Cl)(C(=O)O)c1ccco1 (stereo not given)	-3.23
CN(Cc1ccco1)C(=O)Nc1cc(C(F)(F)F)c[nH]c1=O	2.79
CCn1ccnc1CN1CCN(CCOc2ccccc2C#N)CC1	-8.21
COc1ccc(OCCN2CCN(Cc3nccn3C)CC2)cc1	-6.25
CCc1cnc(CN(C(C)=O)C2CCN(CCc3ccccn3)C2)o1 (stereo not given)	-2.72
CCc1ccc(S(=O)(=O)Nc2cc(C(=O)O)ccc2F)s1	-8.27

Compound	cytotoxicity at 10 µM [%]
N#CCCN(C(=O)CN1CCCC1c1cccs1)c1ccccc1F (stereo not given)	-9.1
CCC(C)N(CCOC)Cc1nc2c(cnn2C)c(=O)[nH]1 (stereo not given)	-12.4
COc1c(C2CCCN2C(=O)c2nccnc2N)c(C)nn1C (stereo not given)	-5.55
CN(Cc1ccc2c(c1)OCO2)Cc1nc2c(cnn2C)c(=O)[nH]1	-3.63
O=C(NCC1CC1)N1CCN(Cc2ccc3c(c2)OCCO3)CC1	-4.3
O=C(CN1CC(n2cccn2)C1)NCCc1c[nH]c2ccccc12	-4.74
Cc1cccc(N2CCN(C(=O)Nc3cnn(CC(N)=O)c3)CC2)c1	-8.31
Cc1noc2ncc(C(=O)NCC3CCN(C(C)C)C3)cc12 (stereo not given)	-12.4
CCn1cc(NC(=O)NCC(c2cccs2)N(C)C)cn1 (stereo not given)	-2.66
CCc1nc2n(n1)CC(NCC(=O)Nc1cc(C)on1)CC2 (stereo not given)	-7.21
CN(C)c1ccc(NC(=O)NCc2ccccn2)cn1	-3.34
Cn1cc(N2CC3(CCN(Cc4ccccc4)CC3)OCC2=O)cn1	5.25
Cc1cnc(N2CC[C@@H]3OC(COCC(=O)N(C)C)CC[C@@H]32)nc1 (stereo not given in full)	7.98
Cc1nc(CO[C@@H]2CN(Cc3ccsc3)[C@@H]3COC[C@@H]32)cs1	3.04
Cc1ccc(C(=O)N2CCOCC3(CCN(C4CCOCC4)C3)C2)o1 (stereo not given)	-0.152
COC1COC2(CCN(CC3CCOCC3)CC2)C1 (stereo not given)	-110
c1ccc(CO[C@H]2CO[C@@]3(CCN(Cc4ccoc4)C3)C2)nc1	-15.3
c1cncc(CN2CCOC(c3ncn4c(C5CC5)cccc34)C2)c1 (stereo not given)	1.79
Cc1ccc(CN2C[C@@H]3CN(CC4CCOCC4)CCO[C@@H]3C2)s1	-12.7
Cc1nc(CN2CCOCC3(CCN(c4ccccn4)C3)C2)cs1 (stereo not given)	12.8
O=C1CO[C@@H]2CN(Cc3cccs3)C[C@H]2N1Cc1ccncc1	2.08
O=C(CSc1nc2n[nH]cc2c(=O)n1-c1ccccc1)N1CCOCC1	-8.21

Source: ChEMBL document CHEMBL4513216, “Probing the Open Global Health Chemical Diversity Library for Multistage-Active Starting Points for Next-Generation Antimalarials” (ACS Infect Dis, 2020)
